One test relates to PC-3. As to the kind of experiment: Antiproliferative activity against human PC3 cells after 72 hrs by MTS assay. The format is functional, cell-based. The settings on record: PC-3, 72 h. The gist of the method:
(§1)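 Cells seeded at 2000 per well, exposed to varying compound concentrations for 72 h. Viability read by MTS assay. IC50 values are means of two separate experiments, each run in triplicate.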
In general terms: Formazan colour is commonly taken as a measure of viable cells.

For the next test, the system named is DU-145. As to the kind of experiment: Antiproliferative activity against human DU145 cells after 72 hrs by MTS assay. The format is functional, cell-based. The settings on record: DU-145, 72 h. The gist of the method: as §1
For a further test, the system named is LNCaP. As to the kind of experiment: Antiproliferative activity against human LNCaP cells after 72 hrs by MTS assay. In kind it is functional, cell-based. The gist of the method:
as §1

The next test has as its system MCF7. As to the kind of experiment: Antiproliferative activity against human MCF7 cells after 72 hrs by MTS assay. The settings on record: MCF7, 72 h. In kind it is functional, cell-based. The gist of the method: as §1
Test [1] has as its target Signal transducer and activator of transcription 3 (Homo sapiens) (UniProt P40763). As to the kind of experiment: Inhibition of STAT3 binding to DNA.

The source made the active and inactive calls. The rule behind the calls is not given here.

Sequence of Signal transducer and activator of transcription 3 (Homo sapiens) (P40763 whole entry): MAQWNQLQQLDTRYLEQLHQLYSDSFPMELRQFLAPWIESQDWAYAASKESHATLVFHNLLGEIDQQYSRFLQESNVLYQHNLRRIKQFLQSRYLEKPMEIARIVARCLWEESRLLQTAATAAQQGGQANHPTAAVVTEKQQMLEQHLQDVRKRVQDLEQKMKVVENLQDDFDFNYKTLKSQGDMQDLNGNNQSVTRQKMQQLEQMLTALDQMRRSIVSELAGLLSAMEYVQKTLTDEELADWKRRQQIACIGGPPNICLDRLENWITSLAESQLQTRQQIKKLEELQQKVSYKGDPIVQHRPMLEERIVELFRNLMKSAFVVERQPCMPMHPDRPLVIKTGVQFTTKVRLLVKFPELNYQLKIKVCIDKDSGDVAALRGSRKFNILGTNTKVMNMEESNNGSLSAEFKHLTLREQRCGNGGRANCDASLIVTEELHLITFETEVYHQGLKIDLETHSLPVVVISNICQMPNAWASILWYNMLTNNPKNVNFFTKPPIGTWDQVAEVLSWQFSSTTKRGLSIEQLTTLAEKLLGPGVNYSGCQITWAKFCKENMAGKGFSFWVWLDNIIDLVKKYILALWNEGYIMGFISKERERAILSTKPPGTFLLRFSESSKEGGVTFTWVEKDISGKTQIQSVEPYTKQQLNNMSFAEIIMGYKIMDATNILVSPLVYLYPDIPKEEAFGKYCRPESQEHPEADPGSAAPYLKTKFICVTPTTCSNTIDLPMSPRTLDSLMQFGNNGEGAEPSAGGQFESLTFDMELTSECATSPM

For `COc1cccc2c1C(=O)c1cccc(C(C)=O)c1C2=O`, the IC50 in the test with PC-3, in the test with DU-145 and in the test with LNCaP was greater than 100 µM each time.

Take `C[C@@H]1CC(=O)c2c(ccc3c2C(=O)c2cccc(O)c2C3=O)C1` [OCHROMYCINONE]: the IC50 in the test on PC-3 is 18.7 µM; in the test with DU-145, 12.2 µM; with MCF7 it was 124 µM. For the same compound, in test [1], the result was Active.

With `CC(=O)c1cccc2c1C(=O)c1cccc(O)c1C2=O`, the IC50 came out at 13.4 µM in the test with PC-3, 16.2 µM in the test on DU-145, 88.5 µM in the test with MCF7 and 34.1 µM in the test with LNCaP.

For `COc1cccc2c1C(=O)c1c(C(C)=O)cccc1C2=O`, the IC50 in the test with PC-3, in the test with DU-145 and with LNCaP was greater than 100 µM in each case.

With `CC(=O)c1cccc2c1C(=O)c1c(O)cccc1C2=O`, the IC50 in the test with PC-3 amounted to 32.4 µM; with DU-145, 31.5 µM; in the test on LNCaP, 31.5 µM.

In general, IC50 refers to the concentration that gives 50% inhibition. Low readings indicate greater potency, high ones weaker potency.
